Laboratory results taken from ChEMBL document CHEMBL1123101, “Pseudosymmetry and bioisosterism in biaryl pyridyl competitive histamine H2-receptor antagonists” (J Med Chem, 1985).
Calls of active or inactive are those of the source. The calls are words filed in the database; no cut-off is given here.

Experiments:
Canis familiaris [1] = assay: Maximum percent inhibition of acid output in pentagastrin-stimulated Heidenhain pouch dog at dose (9 mg/kg) administered intravenously; format: functional; details: Canis lupus familiaris, iv
How it was run: (§1)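 Fasted unanesthetized Heidenhain pouch dogs, with acid output stimulated to near maximum by continuous pentagastrin infusion into a leg vein. Gastric juice was collected every 30 min, ten collections per dog. Acid was titrated to pH 7.4 with 0.1 N NaOH. Compound or vehicle was given iv 90 min after the infusion started. Percent inhibition compares the lowest post-dose acid output with the mean output just before dosing. Single experiments.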

[2] = Partition coefficient (logP); format: physicochemical; details: octanol/water
Canis familiaris [3] = assay: Antisecretory dose in mg/kg required for 50% inhibition in dogs by intravenous administration; format: functional, Canis lupus familiaris
How it was run: (§2)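 Pentagastrin-stimulated Heidenhain pouch dogs were dosed iv, and acid output was titrated from 30-min collections. Percent inhibition compares the lowest post-dose output with the pre-dose mean. The dose giving 50% inhibition came from linear regression of log dose on percent inhibition in n dogs.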

[4] = target: Histamine H2 receptor (Cavia porcellus) (UniProt P47747); assay: Dissociation constant of H2 receptor antagonist activity against guinea pig atrium; format: functional, tissue-based; details: Cardiac atrium
Canis familiaris [5] = assay: Maximum percent inhibition of acid output in pentagastrin-stimulated Heidenhain pouch dog following 1 mg/kg i.v. administration.; format: functional; details: Canis lupus familiaris, route intravenous; how it was run: as §1
Canis familiaris [6] = assay: Maximum percent inhibition of acid output in pentagastrin-stimulated Heidenhain pouch dog following 10 mg/kg i.v. administration.; format: functional; details: Canis lupus familiaris, route intravenous; how it was run: as §1
Canis familiaris [7] = assay: Maximum percent inhibition of acid output in pentagastrin-stimulated Heidenhain pouch dog at dose (5 mg/kg) administered intravenously; format: functional; details: Canis lupus familiaris, iv; how it was run: as §1
Canis familiaris [8] = assay: Maximum percent inhibition of acid output in pentagastrin-stimulated Heidenhain pouch dog at dose (23 mg/kg) administered intravenously; format: functional; details: Canis lupus familiaris, iv; how it was run: as §1
Canis familiaris [9] = species on record: Canis familiaris; assay: Effective dose for acid output in pentagastrin-stimulated Heidenhain pouch dog; format: functional, Canis lupus familiaris; how it was run: as §2
Canis familiaris [10] = assay: Maximum percent inhibition of acid output in pentagastrin-stimulated Heidenhain pouch dog at dose (0.5 mg/kg) administered intravenously; format: functional; details: Canis lupus familiaris, iv; how it was run: as §1
Canis familiaris [11] = assay: Maximum percent inhibition of acid output in pentagastrin-stimulated Heidenhain pouch dog at dose (8 mg/kg) administered intravenously; format: functional; details: Canis lupus familiaris, iv; how it was run: as §1
[12] = target: Histamine H2 receptor (Cavia porcellus) (UniProt P47747); assay: Dissociation constant of H2 receptor antagonist activity against guinea pig atrium;NA means not active; format: functional, tissue-based; details: Cardiac atrium
How it was run: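 Right atria from guinea pigs killed by a blow to the head, hung isometrically in oxygenated (95% O2/5% CO2) Krebs–Henseleit buffer at pH 7.4 and 32 ± 2 °C, and stabilized about 1 h. Histamine dose–response curves were run before and after antagonist at set final concentrations, with 3- or 30-min drug equilibration. DR is the ratio of half-maximal histamine concentrations. KB = B/(DR − 1). Schild slope is log(DR − 1) vs log B.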

Canis familiaris [13] = assay: Maximum percent inhibition of acid output in pentagastrin-stimulated Heidenhain pouch dog at dose (25 mg/kg) administered intravenously; format: functional; details: Canis lupus familiaris, iv; how it was run: as §1
Canis familiaris [14] = assay: Maximum percent inhibition of acid output in pentagastrin-stimulated Heidenhain pouch dog at dose(mg/kg) administered intravenously; format: functional, Canis lupus familiaris; how it was run: as §1

Histamine H2 receptor (Cavia porcellus), sequence (P47747 whole entry): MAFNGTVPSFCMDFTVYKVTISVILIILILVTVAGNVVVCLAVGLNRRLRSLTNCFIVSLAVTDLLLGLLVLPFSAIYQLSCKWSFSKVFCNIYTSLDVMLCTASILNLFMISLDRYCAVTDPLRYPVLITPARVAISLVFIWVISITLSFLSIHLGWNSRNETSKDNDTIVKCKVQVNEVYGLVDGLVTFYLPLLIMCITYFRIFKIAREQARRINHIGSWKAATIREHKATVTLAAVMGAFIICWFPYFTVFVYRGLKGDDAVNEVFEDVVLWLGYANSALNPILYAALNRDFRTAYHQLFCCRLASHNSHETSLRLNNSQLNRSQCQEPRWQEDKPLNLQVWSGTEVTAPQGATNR

| SMILES | logP [2] | -Log I50 (Canis familiaris [3]) | KB [4] [µM] | inhibition in vivo at 1 mg/kg (Canis familiaris [5]) [%] | inhibition in vivo at 10 mg/kg (Canis familiaris [6]) [%] | also measured |
| --- | --- | --- | --- | --- | --- | --- |
| CCCCNc1cc(-c2n[nH]c(N)n2)ccn1 | 2.15 | -0.5 | 0.67 | 29 |  | inhibition in vivo at 9 mg/kg (Canis familiaris [1]): 69% |
| CCCCCCNc1cc(-c2n[nH]c(N)n2)ccn1 | 3.3 | -1.2 | 0.27 |  | 40 |  |
| CCNc1cc(-c2n[nH]c(CC)n2)ccn1 |  |  | 1.3 |  |  | inhibition in vivo at 5 mg/kg (Canis familiaris [7]): 17% |
| Nc1n[nH]c(-c2ccnc(NCc3ccccc3)c2)n1 | 2.15 | -0.568 | 0.71 | 21 | 72 |  |
| Nc1n[nH]c(-c2ccnc(NCc3ccc(Cl)cc3)c2)n1 | 2.85 | -0.428 | 0.3 | 21 |  |  |
| CCNc1cc(-c2nc[nH]n2)ccn1 |  |  | 5 |  | 29 |  |
| CCNc1cc(-c2n[nH]c(C)n2)ccn1 |  |  | 0.55 | 35 |  |  |
| CCCNc1cc(-c2n[nH]c(N)n2)ccn1 | 1.61 | -0.379 | 0.77 | 33 |  | inhibition in vivo at 5 mg/kg (Canis familiaris [7]): 64% |
| Cc1n[nH]c(-c2ccnc(CO)c2)n1 |  |  | 23 |  | 7 |  |
| Cc1ccc(CNc2cc(-c3n[nH]c(N)n3)ccn2)cc1 | 2.69 | -1.03 | 0.13 |  |  | inhibition in vivo at 5 mg/kg (Canis familiaris [7]): 33% |
| CCNc1cc(-c2n[nH]c(NC)n2)ccn1 |  |  | 1.3 | 35 | 72 |  |
| Nc1n[nH]c(-c2ccncc2)n1 |  |  | 42 |  | 43 | inhibition in vivo at 23 mg/kg (Canis familiaris [8]): 73% |
| CCNc1cc(-c2c[nH]c(N)n2)ccn1 |  |  | 3.3 | 22 | 74 |  |
| CCNc1cc(-c2c[nH]c(C)n2)ccn1 |  |  | 1.4 |  | 55 |  |
| Nc1n[nH]c(-c2ccnc(NCCO)c2)n1 | 0.24 | -1.31 | 2 |  | 34 |  |
| Nc1n[nH]c(-c2ccnc(N3CCCC3)c2)n1 |  |  |  | 0 |  |  |
| CN(C)c1cc(-c2n[nH]c(N)n2)ccn1 |  |  | 3.2 | 48 |  | inhibition in vivo at 5 mg/kg (Canis familiaris [7]): 80% |
| Nc1n[nH]c(-c2ccnc(Nc3ccccc3)c2)n1 |  |  |  |  | 0 |  |
| CC(C)Nc1cc(-c2n[nH]c(N)n2)ccn1 |  |  | 3.6 |  |  | inhibition in vivo at 5 mg/kg (Canis familiaris [7]): 52% |
| CCCc1n[nH]c(-c2ccnc(NCC)c2)n1 |  |  | 11 |  | 45 |  |
| CCNc1cc(-c2n[nH]c(N)n2)ccn1 | 1.13 | -0.028 | 0.23 |  |  | ED50 (Canis familiaris [9]): 0.87 mg/kg |

| SMILES | logP [2] | -Log I50 (Canis familiaris [3]) | KB [4] [µM] | inhibition in vivo at 1 mg/kg (Canis familiaris [5]) [%] | inhibition in vivo at 10 mg/kg (Canis familiaris [6]) [%] | also measured |
| --- | --- | --- | --- | --- | --- | --- |
| Nc1n[nH]c(-c2ccnc(NCCCc3ccccc3)c2)n1 | 3.05 |  |  |  | 30 |  |
| CCNc1cc(-c2c[nH]cn2)ccn1 |  |  | 0.59 |  | 27 |  |
| Cc1n[nH]c(-c2ccnc(Cc3ccccc3)c2)n1 |  |  |  |  | 31 |  |
| C=CCNc1cc(-c2nc(N)n[nH]2)ccn1 | 1.26 | -0.37 | 0.48 | 31 |  |  |
| Nc1n[nH]c(-c2ccnc(NCCc3ccccc3)c2)n1 | 2.63 | -1 | 1.9 |  | 50 |  |
| Cc1ccc(CNc2cc(-c3n[nH]c(N)n3)ccn2)cc1C | 3.08 | -0.718 | 0.11 |  |  | inhibition in vivo at 5 mg/kg (Canis familiaris [7]): 49% |
| CCNc1cc(-c2n[nH]c(NCC)n2)ccn1 |  |  | 4.7 | 38 |  | inhibition in vivo at 0.5 mg/kg (Canis familiaris [10]): 21% |
| Cc1cc(-c2c[nH]c(C)n2)ccn1 |  |  | 4.6 |  | 24 |  |
| CCc1cc(-c2n[nH]c(N)n2)ccn1 |  |  | 1.8 |  |  | inhibition in vivo at 5 mg/kg (Canis familiaris [7]): 55% |
| CC(C)(C)c1ccc(CNc2cc(-c3n[nH]c(N)n3)ccn2)cc1 |  |  | 0.14 |  |  | inhibition in vivo at 8 mg/kg (Canis familiaris [11]): 0% |
| CCNc1cc(-c2n[nH]c(Cc3ccccc3)n2)ccn1 |  |  |  |  | 19 | KB [12]: inactive |
| CCN(C)c1cc(-c2n[nH]c(N)n2)ccn1 |  |  |  | 42 |  |  |
| CNc1cc(-c2n[nH]c(N)n2)ccn1 | 0.694 | 0 | 0.56 | 50 |  |  |
| Cc1cc(-c2n[nH]c(N)n2)ccn1 |  |  | 13 | 26 |  | inhibition in vivo at 5 mg/kg (Canis familiaris [7]): 60% |
| CCNc1cc(-c2n[nH]c(CO)n2)ccn1 |  |  | 4.5 | 20 | 53 |  |
| Cc1nc(-c2ccncc2)c[nH]1 |  |  |  |  |  | inhibition in vivo at 25 mg/kg (Canis familiaris [13]): 56% |
| COCCNc1cc(-c2n[nH]c(N)n2)ccn1 | 0.94 | -0.88 | 3.5 | 11 | 50 |  |
| CCCc1cc(-c2n[nH]c(N)n2)ccn1 |  |  | 4 |  |  | inhibition in vivo at 5 mg/kg (Canis familiaris [7]): 0% |
| CCCCCCCCCCNc1cc(-c2n[nH]c(N)n2)ccn1 | 4.07 | -1.7 |  |  |  | Kb [4]: 4.78 µM; Inhibition (Canis familiaris [14]): 14% |
| Nc1cc(-c2n[nH]c(N)n2)ccn1 | 0.11 | -0.306 | 2.2 |  |  | ED50 (Canis familiaris [9]): 2.35 mg/kg |
| CN/C(=N\CCSCc1nc[nH]c1C)NC#N [CIMETIDINE] |  |  |  |  |  | ED50 (Canis familiaris [9]): 1.02 mg/kg |
